Experimental data reported in publication PMC5424638 (Biomolecules & Therapeutics, 2016).

What was measured:
Cytotoxicity assay = format: cell-based, rat; settings: Sprague-Dawley, rat, primary neonatal rat cardiomyocytes
Summary of the method: (§1)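 Ventricles from 1–3-day-old Sprague-Dawley rats were digested with 0.05% collagenase II/0.05% trypsin at 37°C, pre-plated 1.5 h to remove nonmyocytes, and cultured 3 days in DMEM/10% FBS. Cells were exposed to test compound at 0.01–1000 µM for 72 h (final DMSO ≤0.05%). MTT was added for 4 h at 37°C and absorbance read at 570 nm. TC50 (50% viability loss vs untreated) came from at least three dose-response curves.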

[1] = test system: neonatal rat cardiomyocytes; assay: Cytotoxicity assay; format: cell-based; settings: for 50% toxic concentration (CC50) fold higher than in the cinnamaldehyde group: cardiomyocytes
Summary of the method: as §1

CVB3 (Nancy strain) = assay: Anti-viral activity assay in CVB3-infected cardiomyocytes; format: cell-based, coxsackievirus B3; settings: for IC50: Enterovirus B, CVB3, Cardiomyocyte, 72 h; for TI (TC50/IC50): cardiomyocytes
Summary of the method: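 Neonatal rat cardiomyocytes grown to confluence (about 1x10^4 cells/well) were infected with CVB3 (Nancy strain, 100 TCID50) for 2 h in six replicates. Cells were washed three times with PBS, then exposed to serial dilutions of test compound for 72 h. XTT plus phenazine methosulfate was added for 2 h, and OD was read at 450 nm (reference 690 nm). Inhibition was (ODtv−ODcv)/(ODcd−ODcv)x100, giving IC50 and TI (TC50/IC50).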

CVB3-induced myocarditis = assay: CVB3-induced viral myocarditis mouse model, cardiac pathological score; format: in vivo, BALB/c mice; settings: for Pathological score (grade): day 7, n=10; for Myocardial damage compared with the infected control (model) group: 20, 40 and 60 mg/kg, day 7
Summary of the method: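 Four-week-old male BALB/c mice (n=10/group, pathogen-free) received CVB3 i.p. at 100xTCID50 in 0.1 ml RPMI 1640. From day 2, interferon alpha was given i.p. once daily, and test compound at 20, 40 or 60 mg/kg was given by oral gavage in 0.5% CMC-saline. On day 7, ventricles were formalin-fixed, paraffin-embedded, cut at 4 µm and H&E stained. Inflamed fraction of the section (eyepiece grid, x200) was graded 0–4 (<25%, 25–50%, 50–75%, >75%).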

CVB3 = assay: Virus titration from heart homogenate of CVB3-infected mice; format: in vivo, BALB/c mice; settings: day 7, n=10
[2] = 24 h stability in blood at room temperature; format: in vitro ADME, rat; settings: unpublished data
[3] = Pharmacokinetics in rats after single oral administration; format: in vivo, rat; settings: single oral dose 20 mg/kg, preliminary, unpublished data
TNF-α mRNA = TNF-α mRNA expression in CVB3-infected cardiomyocytes; format: cell-based, rat; settings: 10 μM, 12 h
Summary of the method: (§2)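 Neonatal rat cardiomyocytes were infected with CVB3 and then incubated with 10 µM test compound. Cytokine mRNA expression in the cells was measured by real-time PCR after 12 h. Data are given as mean ± SD.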

IL-1β mRNA = IL-1β mRNA expression in CVB3-infected cardiomyocytes; format: cell-based, rat; settings: 10 μM, 12 h
Summary of the method: as §2

IL-6 mRNA = IL-6 mRNA expression in CVB3-infected cardiomyocytes; format: cell-based, rat; settings: 10 μM, 12 h
Summary of the method: as §2

TNF-α [4] = assay: TNF-α protein expression in CVB3-infected cardiomyocytes; format: cell-based, rat; settings: 10 μM, 24 h
Summary of the method: (§3)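 CVB3-infected neonatal rat cardiomyocytes were treated with 10 µM test compound for 24 h. Whole-cell lysates (equal protein) were run on 15% SDS-PAGE and transferred to nitrocellulose. Membranes were blocked in 5% skimmed milk for 2 h at room temperature, probed with cytokine and GAPDH antibodies overnight at 4°C, then with HRP secondary for 1 h, and detected by chemiluminescence. Bands were expressed as ratio to GAPDH (n=3, mean ± SD).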

IL-1β [5] = assay: IL-1β protein expression in CVB3-infected cardiomyocytes; format: cell-based, rat; settings: 10 μM, 24 h
Summary of the method: as §3

IL-6 [6] = assay: IL-6 protein expression in CVB3-infected cardiomyocytes; format: cell-based, rat; settings: 10 μM, 24 h
Summary of the method: as §3

[7] = ref Yuan et al., 1992; cited from earlier work
TNF-α [8] = assay: TNF-α level in culture supernatant of CVB3-infected cardiomyocytes; format: cell-based, rat; settings: 10 μM, 72 h; viral control 80.12 ± 8.40
IL-1β [9] = assay: IL-1β level in culture supernatant of CVB3-infected cardiomyocytes; format: cell-based, rat; settings: 10 μM, 72 h; viral control 163.64 ± 19.75
IL-6 [10] = assay: IL-6 level in culture supernatant of CVB3-infected cardiomyocytes; format: cell-based, rat; settings: 10 μM, 72 h; viral control 337.46 ± 29.22

SMILES | CC50 at 72 h (Cytotoxicity assay) [µM] | 50% toxic concentration (CC50) fold higher than in the cinnamaldehyde group [1] [fold] | IC50 (CVB3 (Nancy strain)) [µM] | TI (TC50/IC50) (CVB3 (Nancy strain)) | Pathological score (grade) (CVB3-induced myocarditis; 20 mg/kg/day, oral gavage) | Pathological score (grade) (CVB3-induced myocarditis; 40 mg/kg/day) | Pathological score (grade) (CVB3-induced myocarditis; 60 mg/kg/day, oral gavage) | Myocardial damage compared with the infected control (model) group (CVB3-induced myocarditis) | Viral titers (CVB3; 20 mg/kg/day, oral gavage) [Log TCID50/mg] | Viral titers (CVB3; 40 mg/kg/day) [Log TCID50/mg] | Stability in blood [2] | Time at which peak concentration was achieved after oral administration [3] | TNF-α mRNA expression (TNF-α mRNA) | IL-1β mRNA expression (IL-1β mRNA) | IL-6 mRNA expression (IL-6 mRNA) | CVB3-mediated TNF-α expression (Western blot) (TNF-α [4]) | CVB3-mediated IL-1β expression (Western blot) (IL-1β [5]) | CVB3-mediated IL-6 expression (Western blot) (IL-6 [6]) | also measured
COc1ccc(/C=C/C=O)cc1 [Compound 3, (E)-3-(4-methoxyphenyl)acrylaldehyde] | 7.88 ± 0.82 | – | – | – | – | – | – | – | – | – | – | – | – | – | – | – | – | – | –
O=C/C=C/c1ccc(Cl)cc1 [Compound 2, (E)-3-(4-chlorophenyl) acrylaldehyde] | 6970 | 7114 | 2110 | 3.31 | 2.85 ± 0.70 | 2.85 ± 0.70 | 2.75 ± 0.60 | no significant difference | 3.30 ± 0.48 | 3.20 ± 0.63 | stable for 24 h | about 1.2 h | – | – | – | – | – | – | CC50 ([1]; neonatal rat cardiomyocytes, 0.01–1000 μM, 72 h, MTT, called TC50 in methods): no obvious cytotoxicity; Viral titers (CVB3; 60 mg/kg/day, oral gavage): 3.10 ± 0.57 Log TCID50/mg
Cc1ccc(/C=C(\Br)C=O)cc1 [Compound 4, (Z)-2-bromo-3-p-tolylacrylaldehyde] | 38.6 ± 4.89 | 39 | 11.4 ± 2.22 | 3.39 | 2.80 ± 0.70 | 2.10 ± 0.60 | 1.90 ± 0.60 | significantly reduced | 3.10 ± 0.74 | 2.90 ± 0.57 | stable for 24 h | ~3.3 h | inhibited | inhibited | inhibited | markedly diminished | markedly diminished | markedly diminished | –
Cc1ccc(/C=C/C=O)cc1 [Compound 1, (E)-3-p-tolylacrylaldehyde] | 3.96 ± 0.29 | – | – | – | – | – | – | – | – | – | – | – | – | – | – | – | – | – | –
O=CC=Cc1ccccc1 [Cinnamaldehyde, 3-phenyl-2-propenal, reference compound] | 0.98 ± 0.12 | – | 24.2 ± 4.77 | 0.04 | – | 2.40 ± 0.50 | – | – | – | 2.80 ± 0.63 | – | – | – | – | – | – | – | – | Half-life in rat blood [7]: 4 min
O=C/C(Br)=C/c1ccc(Cl)cc1 [Compound 5, (Z)-2-bromo-3-(4-chlorophenyl) acrylaldehyde] | 85.7 ± 7.63 | 87 | 2.12 ± 0.37 | 40.42 | 1.95 ± 0.40 | 1.75 ± 0.60 | 1.30 ± 0.50 | significantly reduced | 2.80 ± 0.42 | – | stable for 24 h | ~2.1 h | inhibited | inhibited | inhibited | markedly diminished | markedly diminished | markedly diminished | TNF-α level in culture supernatant (TNF-α [8]): 43.60 ± 4.77 pg/mL; IL-1β level in culture supernatant (IL-1β [9]): 112.72 ± 13.60 pg/mL; IL-6 level in culture supernatant (IL-6 [10]): 232.80 ± 19.62 pg/mL
